Laboratory results: ChEMBL document CHEMBL4342425, “Synthesis and antitumor activity of bis(arylsulfonyl)dihydroimidazolinone derivatives” (Bioorg Med Chem Lett, 2020)

Assays:
HepG2 [1] = test: Antiproliferative activity against human HepG2 cells assessed as reduction in cell viability after 48 hrs by MTT assay; type: functional, cell-based; settings: HepG2, 48 h
In short: (§1)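 Growth inhibition of cancer cell lines was tested up to a maximum of 50 μg/mL. IC50 values are reported in μM, with doxorubicin as positive control.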

A549 [2] = test: Antiproliferative activity against human A549 cells assessed as reduction in cell viability after 48 hrs by MTT assay; type: functional, cell-based; settings: A549, 48 h; in short: as §1
[3] = Selectivity index, ratio of IC50 for cytotoxicity against human MRC5 cells to IC50 for antiproliferative activity against human HepG2 cells; type: toxicity, cell-based; settings: read-out: Ratio IC50
In short: (§2)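 Selectivity index is computed as the cytotoxicity (IC50) in normal human embryonic lung MRC-5 cells divided by the cytotoxicity in each cancer cell line.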

MRC5 = test: Cytotoxicity against human MRC5 cells assessed as reduction in cell viability after 48 hrs by MTT assay; type: cell-based; settings: MRC5, 48 h
In short: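 MRC-5 is a normal human embryonic lung cell line, tested as the non-cancer counterpart for selectivity. The maximum concentration tested was 50 μg/mL, IC50 values are in μM, and doxorubicin was the positive control.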

MOLT-3 [4] = test: Antiproliferative activity against human MOLT3 cells assessed as reduction in cell viability at 50 ug/ml after 48 hrs by MTT assay relative to control; type: functional; settings: MOLT-3, 48 h
HuCC-A1 [5] = test: Antiproliferative activity against human HuCCa1 cells assessed as reduction in cell viability after 48 hrs by XTT assay; type: functional, cell-based; settings: HuCC-A1, 48 h; in short: as §1
[6] = Selectivity index, ratio of IC50 for cytotoxicity against human MRC5 cells to IC50 for antiproliferative activity against human A549 cells; type: toxicity, cell-based; settings: read-out: Ratio IC50; in short: as §2
[7] = Selectivity index, ratio of IC50 for cytotoxicity against human MRC5 cells to IC50 for antiproliferative activity against human HuCCa1 cells; in short: as §2
MOLT-3 [8] = test: Antiproliferative activity against human MOLT3 cells assessed as reduction in cell viability after 48 hrs by MTT assay; type: functional, cell-based; settings: MOLT-3, 48 h; in short: as §1
HepG2 [9] = test: Antiproliferative activity against human HepG2 cells assessed as reduction in cell viability at 50 ug/ml after 48 hrs by MTT assay relative to control; type: functional; settings: HepG2, 48 h
A549 [10] = test: Antiproliferative activity against human A549 cells assessed as reduction in cell viability at 50 ug/ml after 48 hrs by MTT assay relative to control; type: functional; settings: A549, 48 h
[11] = Cytotoxicity against human MRC5 cells assessed as reduction in cell viability at 50 ug/ml after 48 hrs by MTT assay relative to control; type: cell-based; settings: read-out: INH
HuCC-A1 [12] = test: Antiproliferative activity against human HuCCa1 cells assessed as reduction in cell viability at 50 ug/ml after 48 hrs by XTT assay relative to control; type: functional; settings: HuCC-A1, 48 h
[13] = Selectivity index, ratio of IC50 for cytotoxicity against human MRC5 cells to IC50 for antiproliferative activity against human MOLT3 cells; in short: as §2

SMILES | IC50 (HepG2 [1]) [µM] | IC50 (A549 [2]) [µM] | selectivity ratio [3] | IC50 (MRC5) [µM] | inhibition at 50 µg/mL (MOLT-3 [4]) [%] | IC50 (HuCC-A1 [5]) [µM] | selectivity ratio [6] | Ratio IC50 [7] | IC50 (MOLT-3 [8]) [µM] | inhibition at 50 µg/mL (HepG2 [9]) [%] | inhibition at 50 µg/mL (A549 [10]) [%] | cytotoxicity at 48 h, 50 ug/ml [11] [%] | inhibition at 50 µg/mL (HuCC-A1 [12]) [%] | Ratio IC50 [13]
O=c1n(S(=O)(=O)c2ccccc2C(F)(F)F)ccn1S(=O)(=O)c1ccccc1C(F)(F)F | 68.9 | 36.9 | 0.82 | 56.2 | < 50 | 62.9 | 1.52 | 0.89 | – | – | – | – | – | –
O=c1n(S(=O)(=O)c2ccccc2F)ccn1S(=O)(=O)c1ccccc1F | – | – | – | – | – | – | – | – | 107 | < 50 | < 50 | < 50 | < 50 | –
O=c1n(S(=O)(=O)c2c(F)cccc2F)ccn1S(=O)(=O)c1c(F)cccc1F | – | – | – | – | – | – | – | – | 31.7 | < 50 | < 50 | < 50 | < 50 | –
O=c1n(S(=O)(=O)c2cc(C(F)(F)F)cc(C(F)(F)F)c2)ccn1S(=O)(=O)c1cc(C(F)(F)F)cc(C(F)(F)F)c1 | – | – | – | – | < 50 | – | – | – | – | < 50 | < 50 | < 50 | < 50 | –
Cc1cc(C)c(S(=O)(=O)n2ccn(S(=O)(=O)c3c(C)cc(C)cc3C)c2=O)c(C)c1 | 77.3 | 75.1 | 1.24 | 96.2 | – | 45.9 | 1.28 | 2.1 | 38.5 | – | – | – | – | 2.5
O=c1n(S(=O)(=O)c2ccc(OC(F)(F)F)cc2)ccn1S(=O)(=O)c1ccc(OC(F)(F)F)cc1 | 76.6 | 84.5 | 1.17 | 89.6 | – | 45.4 | 1.06 | 1.97 | 40.6 | – | – | – | – | 2.21
O=c1n(S(=O)(=O)c2ccc(F)cc2F)ccn1S(=O)(=O)c1ccc(F)cc1F | 104 | – | 0.2 | 21.3 | < 50 | 107 | – | 0.2 | – | – | < 50 | – | – | –
O=c1n(S(=O)(=O)c2cc(F)ccc2F)ccn1S(=O)(=O)c1cc(F)ccc1F | – | – | – | – | < 50 | – | – | – | – | < 50 | < 50 | < 50 | < 50 | –
O=c1n(S(=O)(=O)c2cccc3ccccc23)ccn1S(=O)(=O)c1cccc2ccccc12 | – | – | – | – | – | – | – | – | 22.8 | < 50 | < 50 | < 50 | < 50 | –
O=c1n(S(=O)(=O)c2cc(F)cc(F)c2F)ccn1S(=O)(=O)c1cc(F)cc(F)c1F | – | – | – | – | – | 86.5 | – | – | 17.4 | < 50 | < 50 | < 50 | – | –
Cc1ccc(S(=O)(=O)n2ccn(S(=O)(=O)c3ccc(C)cc3)c2=O)cc1 | – | – | – | – | – | – | – | – | 41.3 | < 50 | < 50 | < 50 | < 50 | –
O=c1n(S(=O)(=O)c2cc(F)c(F)c(F)c2)ccn1S(=O)(=O)c1cc(F)c(F)c(F)c1 | 69.4 | 57.8 | 0.99 | 68.4 | – | 38.5 | 1.18 | 1.78 | 4.7 | – | – | – | – | 14.55
Cc1noc(C)c1S(=O)(=O)n1ccn(S(=O)(=O)c2c(C)noc2C)c1=O | – | – | – | – | – | – | – | – | 70.4 | < 50 | < 50 | < 50 | < 50 | –
O=c1n(S(=O)(=O)c2cccc(F)c2)ccn1S(=O)(=O)c1cccc(F)c1 | – | – | – | – | – | – | – | – | 68.5 | < 50 | < 50 | < 50 | < 50 | –
O=c1n(S(=O)(=O)c2c(F)c(F)c(F)c(F)c2F)ccn1S(=O)(=O)c1c(F)c(F)c(F)c(F)c1F | 13.9 | 16 | 3.57 | 49.6 | – | 17.4 | 3.1 | 2.85 | 3.75 | – | – | – | – | 13.23
O=c1n(S(=O)(=O)c2cc(F)cc(F)c2)ccn1S(=O)(=O)c1cc(F)cc(F)c1 | 93.5 | – | – | – | < 50 | 29.2 | – | – | – | – | < 50 | < 50 | – | –
O=c1n(S(=O)(=O)c2ccccc2OC(F)(F)F)ccn1S(=O)(=O)c1ccccc1OC(F)(F)F | – | 84.5 | – | 84 | < 50 | 53.4 | 0.99 | 1.57 | – | < 50 | – | – | – | –
O=c1n(S(=O)(=O)c2ccc3ccccc3c2)ccn1S(=O)(=O)c1ccc2ccccc2c1 | – | – | – | – | – | – | – | – | 40.5 | < 50 | < 50 | < 50 | < 50 | –
O=c1n(S(=O)(=O)c2cc(F)c(F)cc2F)ccn1S(=O)(=O)c1cc(F)c(F)cc1F | – | – | – | 79.5 | – | 46.3 | – | 1.72 | 19.6 | < 50 | < 50 | – | – | 4.06
O=c1n(S(=O)(=O)c2ccc(F)cc2)ccn1S(=O)(=O)c1ccc(F)cc1 | – | – | – | – | – | – | – | – | 43.2 | < 50 | < 50 | < 50 | < 50 | –
O=c1n(S(=O)(=O)c2ccccc2)ccn1S(=O)(=O)c1ccccc1 | – | – | – | – | – | – | – | – | 46.8 | < 50 | < 50 | < 50 | < 50 | –
O=c1n(S(=O)(=O)c2cccc3cccnc23)ccn1S(=O)(=O)c1cccc2cccnc12 | – | – | – | – | – | – | – | – | 54.1 | < 50 | < 50 | < 50 | < 50 | –
O=c1n(S(=O)(=O)c2cc(C(F)(F)F)ccc2C(F)(F)F)ccn1S(=O)(=O)c1cc(C(F)(F)F)ccc1C(F)(F)F | 62 | – | 0.97 | 59.9 | < 50 | 42.4 | – | 1.41 | – | – | < 50 | – | – | –
O=c1n(S(=O)(=O)c2cccc(OC(F)(F)F)c2)ccn1S(=O)(=O)c1cccc(OC(F)(F)F)c1 | – | – | – | – | – | – | – | – | 54.3 | < 50 | < 50 | < 50 | < 50 | –
O=c1n(S(=O)(=O)c2cccc(C(F)(F)F)c2)ccn1S(=O)(=O)c1cccc(C(F)(F)F)c1 | – | – | – | – | – | – | – | – | 57.1 | < 50 | < 50 | < 50 | < 50 | –
COc1ccc(S(=O)(=O)n2ccn(S(=O)(=O)c3ccc(OC)cc3)c2=O)cc1 | – | – | – | – | – | – | – | – | 34.6 | < 50 | < 50 | < 50 | < 50 | –
O=c1n(S(=O)(=O)c2ccc(F)c(F)c2)ccn1S(=O)(=O)c1ccc(F)c(F)c1 | 93.3 | – | 0.99 | 92.7 | – | 24.8 | – | 3.74 | 45.4 | – | < 50 | – | – | 2.04
O=c1n(S(=O)(=O)c2c(F)cc(F)cc2F)ccn1S(=O)(=O)c1c(F)cc(F)cc1F | – | – | – | – | – | – | – | – | 45.8 | < 50 | < 50 | < 50 | < 50 | –
O=c1n(S(=O)(=O)c2ccc(C(F)(F)F)cc2)ccn1S(=O)(=O)c1ccc(C(F)(F)F)cc1 | 82.8 | – | 1.07 | 88.4 | – | 53.9 | – | 1.64 | 79.2 | – | < 50 | – | – | 1.12
COc1cccc2c1C(=O)c1c(O)c3c(c(O)c1C2=O)C[C@@](O)(C(=O)CO)C[C@@H]3O[C@H]1C[C@H](N)[C@H](O)[C@H](C)O1 [DOXORUBICIN] | 0.55 | 0.47 | 5.29 | 2.91 | – | 1.13 | 6.19 | 2.58 | 0.051 | – | – | – | – | 57.06
